SENP1 FRET inh – human SENP1 catalytic domain inhibitors, primary screen, biochemical, FRET, uHTS. AID 624204, 2012. Sentrin-specific protease 1 (Homo sapiens), Q9P0U3. inhibition, % at 10 µM. recombinant SENP1 catalytic domain, CyPet-SUMO1-YPet FRET cleavage. hit rate 0.21% among 360,000;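 active means inhibition at least 30% at 10 µM, raw YFP signal under a set limit, fluorescence ratio 0.5 to 1.5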;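 further: 0% = enzyme with DMSO and 100% = no enzyme wells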
Target sequence (Q9P0U3 419-644 limits assumed): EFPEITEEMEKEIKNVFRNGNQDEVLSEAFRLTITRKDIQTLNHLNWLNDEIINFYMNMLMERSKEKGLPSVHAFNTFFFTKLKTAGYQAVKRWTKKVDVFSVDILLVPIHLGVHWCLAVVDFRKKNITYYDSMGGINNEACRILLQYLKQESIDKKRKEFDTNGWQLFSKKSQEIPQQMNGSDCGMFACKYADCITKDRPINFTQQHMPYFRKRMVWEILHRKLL
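Test system: human SENP1 catalytic domain; medium: Tris pH 8 buffer plus EDTA, NaCl, BME, BSA, NP40, catalase; incubation: 50 min reaction at room temperature; technique: FRET, CFP and YFP emission; controls: no-enzyme low control and enzyme-plus-DMSO high control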
SENP8 block-1 – SENP8 protease inhibitors, primary screen, biochemical, luminescence; Sentrin-specific protease 8 (Homo sapiens), Q96LD8; purified SENP8, Z-RLRGG-aminoluciferin cleavage; inhibition, % at 10 µM; hit rate 1.2% among 330,000; AID 2540, 2010; in the data active means inhibition above about 50%
Target sequence (Q96LD8 whole entry, looked up): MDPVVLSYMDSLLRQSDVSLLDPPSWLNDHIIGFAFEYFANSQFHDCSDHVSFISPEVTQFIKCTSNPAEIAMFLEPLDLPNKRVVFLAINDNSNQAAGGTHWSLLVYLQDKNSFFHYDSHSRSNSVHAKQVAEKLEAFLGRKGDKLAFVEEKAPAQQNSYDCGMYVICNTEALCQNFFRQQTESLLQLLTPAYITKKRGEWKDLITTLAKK
NRP1-CendR mod – modulators of CendR peptide binding to NRP-1, primary screen, biochemical, fluorescence polarization, uHTS | hit rate 0.85% among 360,000 | Neuropilin-1 (Homo sapiens), O14786 | inhibition, % at 25 µM | AID 602438, 2012 | FAM-RPARPAR peptide binding to NRP-1;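 active means inhibition or corrected inhibition above about 18%, plus a signal ratio from 0.5 to 1.5, limit read from the data, passing the limit was not always enough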
SENP8 block-2 – human SENP8 protease inhibitors, primary screen, biochemical, fluorescence, Nedd8 protein substrate, uHTS. Sentrin-specific protease 8 (Homo sapiens), Q96LD8. recombinant SENP8. inhibition, % at 20 µM. hit rate 0.64% among 360,000. AID 602440, 2012; in the data active means inhibition mostly above about 40%, no sharp cut-off; inactive means mostly below about 27%
SENP7 block – SENP7 protease inhibitors, primary screen, biochemical, luminescence, uHTS; inhibition, % at 5 µM; AID 434973, 2010; Sentrin-specific protease 7 (Homo sapiens), Q9BQF6; recombinant SENP7, Z-RLRGG-aminoluciferin luminescence, 40 min; hit rate 1.5% among 330,000;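 active means inhibition above about 50% at the single test dose, limit read from the data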;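 further: plate controls were DMSO with enzyme for no effect and no enzyme buffer wells for full effect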
SENP6 inh – SENP6 protease inhibitors, primary screen, biochemical, luminescence, uHTS; Sentrin-specific protease 6 (Homo sapiens), Q9GZR1; Recombinant SENP6 catalytic domain, aminoluciferin luminescence; hit rate 1.8% among 330,000; inhibition, % at 10 µM;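 active means inhibition above about 50% at the single tested dose, limit read from the data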;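 further: plate controls were DMSO wells with enzyme for no effect and DMSO wells lacking enzyme for full effect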
The depositor's hits bear a star; i = inactive; · = no result given. A selection: hits, their analogues and other compounds. The true share with any hit is near 3.3%.

SMILES | SENP1 FRET inh | SENP8 block-1 | NRP1-CendR mod | SENP8 block-2 | SENP7 block | SENP6 inh
Cc1ccccc1OCC(O)CNC1CCC(NCC(O)COc2ccccc2C)CC1 (stereo unspecified) | -2.5 | 0.3 | 19.8* | 22.8 | 0.4 | 9.9
Cc1ccc(C(=O)COC(=O)c2cccc(O)c2)s1 | 0.7 | 83.2* | -10.2 | -4.2 | 95.1* | 93.2*
O=C1CCC(=O)N1c1ccc(CSc2nc3ccccc3[nH]2)cc1 | 0.1 | -20.2 | 5.1 | 10.8 | -5.4 | -4.5
COC(=O)c1ccncc1C(=O)Nc1ccc(Oc2ncc(C(F)(F)F)cc2Cl)cc1 | 1.8 | 4.9 | 5.0 | 16.1 | -1.1 | 13.1
O=C(CC1SC(N2CCCCC2)=NC1=O)Nc1cccc(C(=O)N2CCCC(C(F)(F)F)C2)c1 (stereo unspecified) | 1.2 | · | -11.8 | 17.9 | · | ·
CC(C)=CCc1c2c(c3occ(-c4ccc(O)c(O)c4)c(=O)c3c1O)C=CC(C)(C)O2 | 0.4 | · | 0.3 | 26.5 | · | ·
Cc1cc2c(cc1C)-c1nnnn1C(N1CCCCC1)C(=O)N2 (stereo unspecified) | 1.4 | · | 20.7* | 15.1 | · | ·
C[C@H]1CN([C@@H](C)CO)C(=O)c2cc(Br)cnc2O[C@@H]1CN(C)C(=O)Nc1ccc(C(F)(F)F)cc1 | -1.8 | · | -14.7 | -1.6 | · | ·
COC1CC(C)C(OC)c2cc(O)cc(c2O)NC(=O)C(C)=CC=CC(C)C(OC(N)=O)C(C)=CC(C)C1OC (stereo unspecified) | -1.5 | · | 6.7 | 32.1 | · | ·
COc1cccc(N2[C@@H](CC(C)=O)c3ccc(/C=C/C(C)=O)cc3S2(=O)=O)c1 | -8.1 | 0.2 | 22.4* | -2.8 | 2.5 | 1.0
Cc1cc(C)c2cc(C#N)c(NCCCN)nc2c1 | -104.5 | · | -5.1 | -436.8 | · | ·
O=C(/C=C/[C@H]1O[C@@H](n2cnc3c(NC(=O)c4ccccc4)ncnc32)[C@H](O)[C@@H]1O)NCc1ccco1 | 3.0 | · | 21.7* | 9.9 | · | ·
Cc1cc(F)ccc1S(=O)(=O)Nc1ccccc1C(=O)Nc1ncn[nH]1 | -2.3 | -2.8 | 19.1* | -428.2 | -5.1 | -6.5
C=CCn1c(N)cc(=O)nc1SC(C)C(=O)Nc1cccc2ccccc12 (stereo unspecified) | -1.9 | -2.1 | 21.6* | -16.8 | -1.3 | -2.6
CCN(CC)C(=O)Cn1cc(C(=O)C(=O)N2CCN(c3ccccc3)CC2)c2ccccc21 | -3.0 | -11.3 | 24.6* | 9.0 | -15.7 | -12.4
O=[N+]([O-])c1c(Nc2ccc(O)cc2)cc(Cl)c2nonc12 | -0.9 | 4.5 | 26.3* | 36.9 | 1.2 | -6.3
CC(=O)c1c(C)[nH]c(C(=O)Nc2ccc(N3CCCCCC3)cc2)c1C | 2.1 | · | -1.5 | -4.3 | · | ·
COCc1c(Br)c(C)[nH]c(=O)c1C#N | 3.4 | 0.8 | -8.7 | i | 5.6 | -6.2
Cc1ccc(-c2csc(NC(=O)c3ccccc3Cl)c2C(=O)O)cc1 | 3.2 | 29.5 | -1.3 | -7.8 | 3.7 | 46.3
O=C(NNc1ccc([N+](=O)[O-])cn1)Nc1ccc(N=Nc2ccccc2)cc1 | 0.1 | · | 2.6 | 48.1* | · | ·
Cc1ccc(S(=O)(=O)Oc2cccc([N+](=O)[O-])c2)cc1 | 3.3 | · | 5.1 | -1.0 | · | ·
CCCCC1=CC2=CC(=O)C(C)(OC(=O)CC)C(=O)C2=CN1c1ccc(OC)cc1 (stereo unspecified) | -63.8 | -1.8 | 23.9* | -86.3 | -0.5 | 1.3
NC(=O)c1ccc(NC(=O)c2ccc3c(c2)OCO3)cc1 | 2.9 | 0.5 | -0.9 | 12.3 | 46.3 | 9.1
Cn1nnnc1SCC(=O)c1ccco1 | 2.5 | 2.7 | 18.7* | 14.5 | 9.7 | -12.7
CCCCOc1ccc(C(=O)Nn2cnnc2)cc1 | -0.1 | -1.7 | 24.9* | 9.2 | 1.4 | 7.5

Screening results from PubChem BioAssay.
